Test results taken from ChEMBL document CHEMBL1137938, “Affinity and intrinsic efficacy (IE) of 5'-carbamoyl adenosine analogues for the A1 adenosine receptor--efforts towards the discovery of a chronic ventricular rate control agent for the treatment of atrial fibrillation (AF)” (Bioorg Med Chem Lett, 2004).

Experiments:
[1] = test system: Adenosine receptor A1 (Mesocricetus auratus); assay: Stimulation of binding of [35S]GTP uM)
Cavia porcellus [2] = species: Cavia porcellus; assay: Agonist-induced SH prolongation in guinea pig isolated heart was determined; 3-5 uM (Partial agonist); type: functional
[3] = Amount of tecadenoson present after 30 min in the liver S-9 assay as determined by mass specanalysis; trace; type: ADME, tissue-based; conditions: human, 0.5 h
[4] = Maximum concentration in rat plasma after 5 mg/kg oral gavage; type: ADME, organism-based; design: dose 5 mg/kg, route oral
How it was run: (§1)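 Rats dosed by oral gavage with parent at 5 mg/kg, or with bis-acetate prodrug at molar equivalents. Parent concentration in plasma followed over time. Cmax and AUC taken from the plasma profile. Oral bioavailability derived from AUC measurements.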

[5] = Bioavailability in rat after 5 mg/kg oral gavage; type: ADME, organism-based; conditions: in vivo, read-out: Bioavailabiility
How it was run: as §1

[6] = Concentration in rat plasma after 5 mg/kg oral gavage for 8 hours; type: ADME, organism-based; design: dose 5 mg/kg, route oral
How it was run: as §1

[7] = Compound remaining after incubation with 2 mg/mL of human liver microsomes at 37 degrees C for 30 min in a pH 7.4, 0.05 M phosphate buffer; type: ADME, Microsome
How it was run: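 Incubation with human liver microsomes at 2 mg/mL, 37 C, 30 min, in 0.05 M phosphate buffer pH 7.4 containing 5 mM MgCl2 and 2 mM NADPH; percentage of parent compound remaining recorded.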

[8] = Plasma half life in rat after 5 mg/kg oral gavage; 6-8 hours; type: ADME, organism-based; design: dose 5 mg/kg, route oral
Cavia porcellus [9] = species: Cavia porcellus; assay: Agonist-induced SH prolongation in guinea pig isolated heart was determined; 3-5 uM (Full agonist); type: functional
[10] = Amount of tecadenoson present after 30 min in the liver S-9 assay as determined by mass specanalysis; 1-2; type: ADME, tissue-based; conditions: human, 0.5 h
Cavia porcellus [11] = species: Cavia porcellus; assay: Agonist-induced SH prolongation in guinea pig isolated heart was determined; 0.5-1 uM (Partial agonist); type: functional, organism-based
Cavia porcellus [12] = species: Cavia porcellus; assay: Agonist-induced SH prolongation in guinea pig isolated heart was determined; 0.5-0.51 uM (Partial agonist); type: functional
[13] = Amount of tecadenoson present after 30 min in the liver S-9 assay as determined by mass specanalysis; type: ADME, tissue-based; conditions: human, 0.5 h
Cavia porcellus [14] = species: Cavia porcellus; assay: Agonist-induced SH prolongation in guinea pig isolated heart was determined; type: functional
[15] = Amount of tecadenoson present after 30 min in the liver S-9 assay as determined by mass specanalysis; -0.5 to 1; type: ADME, tissue-based; conditions: human, 0.5 h
Cavia porcellus [16] = species: Cavia porcellus; assay: Agonist-induced SH prolongation in guinea pig isolated heart was determined; Inactive; type: functional

CCNC(=O)OC[C@H]1OC(n2cnc3c(N[C@@H]4CCOC4)ncnc32)[C@H](O)[C@@H]1O (stereo not given in full)
[35S]GTPγS binding stimulation (% of CPA) [1]: 80%

O=C(NC1CCC1)OC[C@H]1OC(n2cnc3c(N[C@@H]4CCOC4)ncnc32)[C@H](O)[C@@H]1O (stereo not given in full)
[35S]GTPγS binding stimulation (% of CPA) [1]: 67%

CN(C)C(=S)OC[C@H]1OC(n2cnc3c(N[C@@H]4CCOC4)ncnc32)[C@H](O)[C@@H]1O (stereo not given in full)
[35S]GTPγS binding stimulation (% of CPA) [1]: 85%

C=CCNC(=S)OC[C@H]1OC(n2cnc3c(N[C@@H]4CCOC4)ncnc32)[C@H](O)[C@@H]1O (stereo not given in full)
[35S]GTPγS binding stimulation (% of CPA) [1]: 78%

O[C@@H]1[C@@H](COC(=S)NC2CCC2)OC(n2cnc3c(N[C@@H]4CCOC4)ncnc32)[C@@H]1O (stereo not given in full)
[35S]GTPγS binding stimulation (% of CPA) [1]: 79%

OC[C@H]1O[C@@H](n2cnc3c(N[C@@H]4CCOC4)ncnc32)[C@H](O)[C@@H]1O [TECADENOSON]
EC50 (Cavia porcellus [2]): < 0.5 µM

CNC(=O)OC[C@H]1OC(n2cnc3c(N[C@@H]4CCOC4)ncnc32)[C@H](O)[C@@H]1O (stereo not given in full)
Activity [3]: Partially active | Cmax [4]: 305 ng/mL | bioavailability [5]: 9% | AUC at 8 h [6]: 698 ng·h/mL | EC50 (Cavia porcellus [2]): 5 µM | remaining at 0.5 h [7]: ~100% | half-life [8]: 8 h

O=C(NC1CCCC1)OC[C@H]1OC(n2cnc3c(N[C@@H]4CCOC4)ncnc32)[C@H](O)[C@@H]1O (stereo not given in full)
EC50 (Cavia porcellus [2]): 5 µM

O=C(NC1CCCC1)OC[C@H]1OC(n2cnc3c(N[C@@H]4CCOC4)nc(Cl)nc32)[C@H](O)[C@@H]1O (stereo not given in full)
[35S]GTPγS binding stimulation (% of CPA) [1]: 69% | EC50 (Cavia porcellus [2]): 5 µM

CNC(=O)OC[C@H]1OC(n2cnc3c(N[C@@H]4CCOC4)nc(Cl)nc32)[C@H](O)[C@@H]1O (stereo not given in full)
[35S]GTPγS binding stimulation (% of CPA) [1]: 77% | EC50 (Cavia porcellus [2]): 5 µM

O[C@@H]1[C@@H](COC(=S)NC2CCCC2)OC(n2cnc3c(N[C@@H]4CCOC4)ncnc32)[C@@H]1O (stereo not given in full)
EC50 (Cavia porcellus [9]): 5 µM | [35S]GTPγS binding stimulation (% of CPA) [1]: 95%

CC(C)NC(=S)OC[C@H]1OC(n2cnc3c(N[C@@H]4CCOC4)ncnc32)[C@H](O)[C@@H]1O (stereo not given in full)
[35S]GTPγS binding stimulation (% of CPA) [1]: 84%

O=C(NC1CC1)OC[C@H]1OC(n2cnc3c(N[C@@H]4CCOC4)ncnc32)[C@H](O)[C@@H]1O (stereo not given in full)
[35S]GTPγS binding stimulation (% of CPA) [1]: 82%

CCCNC(=S)OC[C@H]1OC(n2cnc3c(N[C@@H]4CCOC4)ncnc32)[C@H](O)[C@@H]1O (stereo not given in full)
Activity [10]: 2% | [35S]GTPγS binding stimulation (% of CPA) [1]: 89% | EC50 (Cavia porcellus [11]): 1 µM | remaining at 0.5 h [7]: 98%

O[C@@H]1[C@@H](COC(=S)NC2CC2)OC(n2cnc3c(N[C@@H]4CCOC4)ncnc32)[C@@H]1O (stereo not given in full)
[35S]GTPγS binding stimulation (% of CPA) [1]: 82%

CC(C)NC(=O)OC[C@H]1OC(n2cnc3c(N[C@@H]4CCOC4)ncnc32)[C@H](O)[C@@H]1O (stereo not given in full)
[35S]GTPγS binding stimulation (% of CPA) [1]: 91%

O=C(NC1CCCCC1)OC[C@H]1OC(n2cnc3c(N[C@@H]4CCOC4)ncnc32)[C@H](O)[C@@H]1O (stereo not given in full)
[35S]GTPγS binding stimulation (% of CPA) [1]: 80%

O[C@@H]1[C@@H](COC(=S)NC2CCCCC2)OC(n2cnc3c(N[C@@H]4CCOC4)ncnc32)[C@@H]1O (stereo not given in full)
[35S]GTPγS binding stimulation (% of CPA) [1]: 82%

O=C(NCc1ccccc1)OC[C@H]1OC(n2cnc3c(N[C@@H]4CCOC4)ncnc32)[C@H](O)[C@@H]1O (stereo not given in full)
[35S]GTPγS binding stimulation (% of CPA) [1]: 44%

CN(C)C(=O)OC[C@H]1OC(n2cnc3c(N[C@@H]4CCOC4)ncnc32)[C@H](O)[C@@H]1O (stereo not given in full)
[35S]GTPγS binding stimulation (% of CPA) [1]: 87%

CCNC(=S)OC[C@H]1OC(n2cnc3c(N[C@@H]4CCOC4)nc(Cl)nc32)[C@H](O)[C@@H]1O (stereo not given in full)
EC50 (Cavia porcellus [12]): 0.51 µM | [35S]GTPγS binding stimulation (% of CPA) [1]: 84% | Activity [13]: 0% | remaining at 0.5 h [7]: 41%

O[C@@H]1[C@@H](COC(=S)NCc2ccccc2)OC(n2cnc3c(N[C@@H]4CCOC4)ncnc32)[C@@H]1O (stereo not given in full)
[35S]GTPγS binding stimulation (% of CPA) [1]: 93%

CCCCNC(=O)OC[C@H]1OC(n2cnc3c(N[C@@H]4CCOC4)ncnc32)[C@H](O)[C@@H]1O (stereo not given in full)
EC50 (Cavia porcellus [14]): > 5 µM | [35S]GTPγS binding stimulation (% of CPA) [1]: 49%

CNC(=S)OC[C@H]1OC(n2cnc3c(N[C@@H]4CCOC4)ncnc32)[C@H](O)[C@@H]1O (stereo not given in full)
Activity [15]: 1% | EC50 (Cavia porcellus [12]): 0.51 µM | [35S]GTPγS binding stimulation (% of CPA) [1]: 77% | remaining at 0.5 h [7]: 99%

CNC(=O)OC[C@H]1OC(n2cnc3c(N[C@@H]4CCOC4)ncnc32)[C@H](OC(C)=O)[C@@H]1OC(C)=O (stereo not given in full)
Cmax [4]: 647 ng/mL | AUC at 8 h [6]: 1340 ng·h/mL

C=CCNC(=O)OC[C@H]1OC(n2cnc3c(N[C@@H]4CCOC4)ncnc32)[C@H](O)[C@@H]1O (stereo not given in full)
[35S]GTPγS binding stimulation (% of CPA) [1]: 48%

CCCCNC(=S)OC[C@H]1OC(n2cnc3c(N[C@@H]4CCOC4)ncnc32)[C@H](O)[C@@H]1O (stereo not given in full)
EC50 (Cavia porcellus [16]): Not Active | [35S]GTPγS binding stimulation (% of CPA) [1]: 70%

CCCNC(=O)OC[C@H]1OC(n2cnc3c(N[C@@H]4CCOC4)ncnc32)[C@H](O)[C@@H]1O (stereo not given in full)
[35S]GTPγS binding stimulation (% of CPA) [1]: 73%

CNC(=S)OC[C@H]1OC(n2cnc3c(N[C@@H]4CCOC4)nc(Cl)nc32)[C@H](O)[C@@H]1O (stereo not given in full)
EC50 (Cavia porcellus [12]): 0.51 µM | [35S]GTPγS binding stimulation (% of CPA) [1]: 77% | Activity [13]: 0% | remaining at 0.5 h [7]: 62%

CCNC(=S)OC[C@H]1OC(n2cnc3c(N[C@@H]4CCOC4)ncnc32)[C@H](O)[C@@H]1O (stereo not given in full)
EC50 (Cavia porcellus [9]): 5 µM | [35S]GTPγS binding stimulation (% of CPA) [1]: 77%
